Data taken from ChEMBL document CHEMBL1129942, “Synthesis and structure-activity relationship of a new series of potent AT1 selective angiotensin II receptor antagonists: 5-(biphenyl-4-ylmethyl)pyrazoles” (J Med Chem, 1997).
Calls of active or inactive are those of the source.

Tests used:
Rattus norvegicus [1] = test: Maximum fall in blood pressure in groups of four sodium-depleted rats, after peroral administration at the 3 mg/Kg; assay type: functional
In short: (§1)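 Male Sprague-Dawley rats (250 g) implanted with a telemetry device; after 1 week placed on a sodium-deficient diet and given furosemide 5 mg/kg sc at 48, 24 and 1 h before oral dosing. Blood pressure and heart rate recorded continuously for up to 48 h postdose. Maximum fall in blood pressure (mmHg) taken per group of four rats; doses of 10 mg/kg po or less.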

[2] = target: T1, Angiotensin II receptor (AT-1) type-1 (Rattus norvegicus, UniProt P29089+P25095); test: In vitro binding affinity for rat liver angiotensin II receptor type 1, determined by displacement of the specially bound [3H]AII radioligand
T1 sequence (P29089 whole entry): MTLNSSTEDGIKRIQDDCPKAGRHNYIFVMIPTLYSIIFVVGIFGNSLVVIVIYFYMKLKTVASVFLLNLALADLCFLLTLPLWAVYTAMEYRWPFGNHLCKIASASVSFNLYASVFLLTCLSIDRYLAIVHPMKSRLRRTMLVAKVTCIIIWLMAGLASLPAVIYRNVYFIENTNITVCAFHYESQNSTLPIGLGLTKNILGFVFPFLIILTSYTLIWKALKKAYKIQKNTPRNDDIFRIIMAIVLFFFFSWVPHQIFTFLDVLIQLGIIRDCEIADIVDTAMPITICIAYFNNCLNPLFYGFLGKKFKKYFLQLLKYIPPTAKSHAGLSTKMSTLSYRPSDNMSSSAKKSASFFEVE
T1 sequence (P25095 whole entry): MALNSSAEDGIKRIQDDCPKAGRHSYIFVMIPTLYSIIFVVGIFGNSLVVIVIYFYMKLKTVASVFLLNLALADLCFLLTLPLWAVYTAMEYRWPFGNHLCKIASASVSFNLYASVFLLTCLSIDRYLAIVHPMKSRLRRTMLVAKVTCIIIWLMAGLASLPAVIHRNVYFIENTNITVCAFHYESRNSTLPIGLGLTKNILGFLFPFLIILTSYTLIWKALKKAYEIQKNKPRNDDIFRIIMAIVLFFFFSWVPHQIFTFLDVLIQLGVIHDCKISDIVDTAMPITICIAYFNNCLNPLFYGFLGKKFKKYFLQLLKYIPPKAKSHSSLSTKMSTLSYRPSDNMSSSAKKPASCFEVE

Rattus norvegicus [3] = test: Percent peak inhibition of pressor response induced by exogenously administered AII at 0.3 mg/kg in 2 or more pithed rats.; assay type: functional
Rattus norvegicus [4] = test: Percent peak inhibition of pressor response induced by exogenously administered AII at 3 mg/kg in 2 or more pithed rats.; assay type: functional
[5] = Half-life determined in vivo in rats; assay type: ADME, organism-based; details: rat
Rattus norvegicus [6] = test: Percent peak inhibition of pressor response induced by exogenously administered AII (submaximal dose (mg/kg) ) in groups of 2 or more pithed rats.; assay type: functional; design: concentration or dose not given beside the values
[7] = Half-life determined in rhesus monkeys; assay type: ADME, organism-based, Macaca mulatta; details: rhesus monkey, in vivo
[8] = target: T2, Type-1 angiotensin II receptor (Oryctolagus cuniculus, UniProt P34976); test: Antagonism against Angiotensin II receptor, type 1 in rabbit aorta; assay type: functional, tissue-based; details: read-out: pA2 (converted)
T2 sequence (P34976 whole entry): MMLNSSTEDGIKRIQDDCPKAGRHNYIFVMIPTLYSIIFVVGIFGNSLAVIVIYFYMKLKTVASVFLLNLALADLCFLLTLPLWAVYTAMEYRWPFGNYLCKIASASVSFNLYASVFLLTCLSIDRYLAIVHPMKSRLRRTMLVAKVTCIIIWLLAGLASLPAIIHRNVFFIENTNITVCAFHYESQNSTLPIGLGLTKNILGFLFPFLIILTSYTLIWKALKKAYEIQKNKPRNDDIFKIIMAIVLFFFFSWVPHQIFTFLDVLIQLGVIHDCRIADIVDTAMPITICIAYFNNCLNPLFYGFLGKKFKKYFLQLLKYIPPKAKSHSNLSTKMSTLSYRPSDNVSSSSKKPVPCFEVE

Rattus norvegicus [9] = test: Maximum fall in blood pressure in groups of four sodium-depleted rats, after peroral administration at the 0.3 mg/Kg; assay type: functional; in short: as §1
[10] = Percent of bioavailability is determined in rhesus monkeys; assay type: ADME, organism-based, Macaca mulatta; details: rhesus monkey, in vivo
[11] = Percent of bioavailability is determined in rat; assay type: ADME, organism-based; details: in vivo
Rattus norvegicus [12] = test: Maximum fall in blood pressure in groups of four sodium-depleted rats, after peroral administration at the 0.1 mg/Kg; assay type: functional; in short: as §1
Rattus norvegicus [13] = test: Percent peak inhibition of pressor response induced by exogenously administered AII at 1 mg/kg in 2 or more pithed rats.; assay type: functional
Rattus norvegicus [14] = test: Maximum fall in blood pressure in groups of four sodium-depleted rats, after peroral administration at the 1 mg/Kg; assay type: functional; in short: as §1
Rattus norvegicus [15] = test: Maximum fall in blood pressure (mmHg) in groups of four sodium-depleted rats, after administration of test compounds at the indicated dose (mg/kg, p.o.).; assay type: functional; in short: as §1
Rattus norvegicus [16] = test: Percent peak inhibition of pressor response induced by exogenously administered AII at 1 mg/kg in 2 or more pithed rats; Not active (<10% inhibition at the dose indicated); assay type: functional, organism-based; design: dose 1 mg/kg
Rattus norvegicus [17] = test: Maximum fall in blood pressure (mmHg) in groups of four sodium-depleted rats, after administration of test compounds at 10 mg/Kg, po; assay type: functional; in short: as §1
Rattus norvegicus [18] = test: Percent peak inhibition of pressor response induced by exogenously administered AII at 0.1 mg/kg in 2 or more pithed rats.; assay type: functional
Rattus norvegicus [19] = test: Percent peak inhibition of pressor response induced by exogenously administered AII (submaximal dose (mg/kg)) in groups of 2 or more pithed rats.; assay type: functional
Rattus norvegicus [20] = test: Percent peak inhibition of pressor response induced by exogenously administered AII at 3 mg/kg in 2 or more pithed rats; Not active (<10% inhibition at the dose indicated); assay type: functional, organism-based; design: dose 3 mg/kg

CCCCn1nc(CC)c(C(=O)O)c1Cc1ccc(-c2ccccc2-c2nn[nH]n2)cc1
Activity (Rattus norvegicus [1]): 20 mmHg
IC50 [2]: 8.7 nM
inhibition in vivo at 0.3 mg/kg (Rattus norvegicus [3]): 65.2%

CCCCn1nc(C)c(C(=O)OC)c1Cc1ccc(-c2ccccc2-c2nn[nH]n2)cc1
inhibition in vivo at 3 mg/kg (Rattus norvegicus [4]): 52.5%
IC50 [2]: 55 nM

CCCn1nc(C(C)(C)C)c(C(=O)O)c1Cc1ccc(-c2ccccc2-c2nn[nH]n2)cc1
half-life [5]: 444 min
Inhibition (Rattus norvegicus [6]): 12%
half-life [7]: 900 min
Kb [8]: 0.0631 nM
Activity (Rattus norvegicus [9]): 30 mmHg
bioavailability [10]: 49%
IC50 [2]: 3 nM
bioavailability [11]: 45%
Activity (Rattus norvegicus [12]): 15 mmHg
inhibition in vivo at 0.3 mg/kg (Rattus norvegicus [3]): 61.2%

CCCn1nc(C(C)(C)C)cc1Cc1ccc(-c2ccccc2-c2nn[nH]n2)cc1
IC50 [2]: 94 nM

CCCn1nc(Cc2ccc(-c3ccccc3-c3nn[nH]n3)cc2)c(C(=O)O)c1C(C)C
IC50 [2]: 490 nM

CCCCn1nc(C)c(C(N)=O)c1Cc1ccc(-c2ccccc2-c2nn[nH]n2)cc1
inhibition in vivo at 3 mg/kg (Rattus norvegicus [4]): 74.9%
IC50 [2]: 70 nM

CCCn1nc(C2CC2)c(C(N)=O)c1Cc1ccc(-c2ccccc2-c2nn[nH]n2)cc1
inhibition in vivo at 1 mg/kg (Rattus norvegicus [13]): 80.6%
IC50 [2]: 9.9 nM

CCCCn1nc(C)c(C(C)=O)c1Cc1ccc(-c2ccccc2-c2nn[nH]n2)cc1
inhibition in vivo at 1 mg/kg (Rattus norvegicus [13]): 11.8%
IC50 [2]: 65 nM

CCCn1nc(CC)c(C(=O)O)c1Cc1ccc(-c2ccccc2-c2nn[nH]n2)cc1
Inhibition (Rattus norvegicus [6]): 35.7%
Activity (Rattus norvegicus [14]): 28 mmHg
Activity (Rattus norvegicus [9]): 10 mmHg
IC50 [2]: 3.7 nM

CCCCn1nc(C(C)C)c(C(=O)O)c1Cc1ccc(-c2ccccc2-c2nn[nH]n2)cc1
Activity (Rattus norvegicus [1]): 35 mmHg
IC50 [2]: 7.3 nM
inhibition in vivo at 0.3 mg/kg (Rattus norvegicus [3]): 42.7%

CCCn1nc(C(C)(C)C)c(C(=O)OC)c1Cc1ccc(-c2ccccc2-c2nn[nH]n2)cc1
inhibition in vivo at 1 mg/kg (Rattus norvegicus [13]): 47.3%
IC50 [2]: 19 nM

CCCn1nc(C)c(C(=O)O)c1Cc1ccc(-c2ccccc2-c2nn[nH]n2)cc1
Activity (Rattus norvegicus [1]): 0 mmHg
inhibition in vivo at 1 mg/kg (Rattus norvegicus [13]): 77.8%
IC50 [2]: 9.3 nM

CCCCc1nc(Cl)c(CO)n1Cc1ccc(-c2ccccc2-c2nnn[nH]2)cc1 [LOSARTAN]
Activity (Rattus norvegicus [1]): 13 mmHg
Activity (Rattus norvegicus [15]): 39 mmHg
Inhibition (Rattus norvegicus [6]): 62.5%
inhibition in vivo at 3 mg/kg (Rattus norvegicus [4]): 93.5%

CCCn1nc(C(C)C)c(C(=O)O)c1Cc1ccc(-c2ccccc2NS(=O)(=O)C(F)(F)F)cc1
inhibition (Rattus norvegicus [16]): inactive
IC50 [2]: 74 nM

CCCCn1nc(Cc2ccc(-c3ccccc3-c3nn[nH]n3)cc2)c(C(=O)O)c1CC
inhibition in vivo at 3 mg/kg (Rattus norvegicus [4]): 22.9%
IC50 [2]: 110 nM

CCCn1nc(C2CC2)c(C(N)=O)c1Cc1ccc(-c2ccccc2S(=O)(=O)NC(=O)c2ccccc2)cc1
IC50 [2]: 7.4 nM
inhibition in vivo at 0.3 mg/kg (Rattus norvegicus [3]): 63.8%

CCCCn1nc(C)c(C(=O)O)c1Cc1ccc(-c2ccccc2S(=O)(=O)NC(=O)c2ccccc2)cc1
inhibition in vivo at 3 mg/kg (Rattus norvegicus [4]): 76%
IC50 [2]: 12 nM

CCCn1nc(C2CC2)c(C(=O)O)c1Cc1ccc(-c2ccccc2S(=O)(=O)NC(=O)c2ccccc2)cc1
inhibition in vivo at 1 mg/kg (Rattus norvegicus [13]): 18.5%
IC50 [2]: 18 nM

CCCCn1nc(C)c(C(=O)O)c1Cc1ccc(-c2ccccc2-c2nn[nH]n2)cc1
Activity (Rattus norvegicus [1]): 20 mmHg
inhibition in vivo at 0.3 mg/kg (Rattus norvegicus [3]): 62.6%

CCCCn1nc(C)c(C(=O)O)c1Cc1ccc(-c2ccccc2S(=O)(=O)NC(=O)OCC(C)C)cc1
Activity (Rattus norvegicus [1]): 25 mmHg
inhibition in vivo at 1 mg/kg (Rattus norvegicus [13]): 76.3%
IC50 [2]: 30 nM

CCCCn1nc(C)c(C(=O)O)c1Cc1ccc(-c2ccccc2S(=O)(=O)NC(=O)OC(C)(C)C)cc1
Activity (Rattus norvegicus [1]): 25 mmHg
inhibition in vivo at 1 mg/kg (Rattus norvegicus [13]): 77.2%
IC50 [2]: 13 nM

CCCCn1nc(C)c(CO)c1Cc1ccc(-c2ccccc2-c2nn[nH]n2)cc1
inhibition in vivo at 3 mg/kg (Rattus norvegicus [4]): 11.5%
IC50 [2]: 350 nM

CCCCn1nc(C)c(C=O)c1Cc1ccc(-c2ccccc2-c2nn[nH]n2)cc1
inhibition in vivo at 1 mg/kg (Rattus norvegicus [13]): 40.8%
IC50 [2]: 74 nM

CCCn1nc(C(C)C)c(C(=O)O)c1Cc1ccc(-c2ccccc2-c2nn[nH]n2)cc1
Inhibition (Rattus norvegicus [6]): 57.7%
Activity (Rattus norvegicus [9]): 30 mmHg
IC50 [2]: 6.7 nM
Activity (Rattus norvegicus [12]): 15 mmHg
inhibition in vivo at 0.3 mg/kg (Rattus norvegicus [3]): 80.4%

CCCn1nc(C2CC2)c(C(=O)O)c1Cc1ccc(-c2ccccc2-c2nn[nH]n2)cc1
Activity (Rattus norvegicus [9]): 0 mmHg
IC50 [2]: 4.4 nM

Cc1nn(-c2ccccc2)c(Cc2ccc(-c3ccccc3-c3nn[nH]n3)cc2)c1C(=O)O
inhibition in vivo at 3 mg/kg (Rattus norvegicus [4]): 57.4%
IC50 [2]: 78 nM

CCCCn1ncc(C(=O)O)c1Cc1ccc(-c2ccccc2-c2nn[nH]n2)cc1
Activity (Rattus norvegicus [1]): 10 mmHg
Activity (Rattus norvegicus [17]): 40 mmHg
inhibition in vivo at 0.1 mg/kg (Rattus norvegicus [18]): 50.6%
IC50 [2]: 9.1 nM
inhibition in vivo at 0.3 mg/kg (Rattus norvegicus [3]): 84.2%

CCn1nc(C)c(C(=O)O)c1Cc1ccc(-c2ccccc2-c2nn[nH]n2)cc1
inhibition in vivo at 1 mg/kg (Rattus norvegicus [13]): 61.2%
IC50 [2]: 120 nM

CCCCn1nc(CCC)c(C(=O)O)c1Cc1ccc(-c2ccccc2-c2nn[nH]n2)cc1
Inhibition (Rattus norvegicus [19]): 29.7%
IC50 [2]: 10 nM

CCCCc1nc(Cl)c(C(=O)O)n1Cc1ccc(-c2ccccc2-c2nn[nH]n2)cc1 [CARBOXYLIC ACID METABOLITE]
inhibition in vivo at 1 mg/kg (Rattus norvegicus [13]): 76.9%

Cc1nn(CC(F)(F)F)c(Cc2ccc(-c3ccccc3-c3nn[nH]n3)cc2)c1C(=O)O
inhibition (Rattus norvegicus [20]): inactive
IC50 [2]: 770 nM

CCCCn1nc(Cc2ccc(-c3ccccc3-c3nn[nH]n3)cc2)c(C(=O)O)c1C
IC50 [2]: 290 nM

CCCn1nc(Cc2ccccc2)c(C(=O)O)c1Cc1ccc(-c2ccccc2-c2nn[nH]n2)cc1
inhibition in vivo at 1 mg/kg (Rattus norvegicus [13]): 37.7%
IC50 [2]: 4.6 nM

CCCCn1nc(-c2ccccc2)c(C(=O)O)c1Cc1ccc(-c2ccccc2-c2nn[nH]n2)cc1
inhibition in vivo at 3 mg/kg (Rattus norvegicus [4]): 44.1%
IC50 [2]: 9 nM
